# Reference: ChEMBL document CHEMBL5058577, “EUbOPEN Chemogenomics Library 2 (Multiplex)” (2022)
# System: Fibroblast
# Test: Multiplex assay against human fibroblast
# Type: toxicity, cell-based
# How it was run: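 Compound was added to live cells that had been stained at seeding with Hoechst33342, BioTracker Green Microtubule Cytoskeleton Dye, MitoTracker Red and Annexin V Alexa Fluor 680, and imaging followed on a CQ1 microscope at 37°C and 5% CO2. CellPathfinder machine-learning gating divided cells into Hoechst high-intensity objects or normal cells, normal cells into healthy, pyknosed or fragmented nuclei, and pyknosed cells into mitotic or apoptotic. Tubulin, mitochondrial-mass and membrane-permeability phenotypes are per cents of healthy-nucleus cells.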
# [1] = 12 h, 1 µM, compound concentration 1 uM, replicate 1
# [2] = 12 h, 1 µM, compound concentration 1 uM, replicate 2
# [3] = 12 h, 10 µM, compound concentration 10 uM, replicate 1
# [4] = 12 h, 10 µM, compound concentration 10 uM, replicate 2
# [5] = 24 h, 1 µM, compound concentration 1 uM, replicate 1
# [6] = 24 h, 1 µM, compound concentration 1 uM, replicate 2
# [7] = 24 h, 10 µM, compound concentration 10 uM, replicate 1
# [8] = 24 h, 10 µM, compound concentration 10 uM, replicate 2
# [9] = 48 h, 1 µM, compound concentration 1 uM, replicate 1
# [10] = 48 h, 1 µM, compound concentration 1 uM, replicate 2
# [11] = 48 h, 10 µM, compound concentration 10 uM, replicate 1
# [12] = 48 h, 10 µM, compound concentration 10 uM, replicate 2
compound,measurement,setting,value
Cl.Cl.OCCOCCN1CCN(C(c2ccccc2)c2ccc(Cl)cc2)CC1 (stereo not drawn) [HYDROXYZINE HYDROCHLORIDE],Population Apoptotic (%),[1],43%
same,Population Fragmented Nuclei (%),[1],11%
same,Population Healthy Nuclei (%),[1],75%
same,Population Hoechst High Intensity Objects (%),[1],1%
same,Population Membrane Permeable-Phenotype (%),[1],0%
same,Population Mitochondria Different-Phenotype (%),[1],4%
same,Population Mitotic Cells (%),[1],56%
same,Population Normal (%),[1],98%
same,Population Pyknosed Nuclei (%),[1],13%
same,Population Tubulin-Different-Phenotype (%),[1],25%
same,Total Cell Count,[1],177
same,Population Apoptotic (%),[2],51%
same,Population Fragmented Nuclei (%),[2],22%
same,Population Healthy Nuclei (%),[2],57%
same,Population Hoechst High Intensity Objects (%),[2],7%
same,Population Membrane Permeable-Phenotype (%),[2],8%
same,Population Mitochondria Different-Phenotype (%),[2],6%
same,Population Mitotic Cells (%),[2],48%
same,Population Normal (%),[2],92%
same,Population Pyknosed Nuclei (%),[2],20%
same,Population Tubulin-Different-Phenotype (%),[2],46%
same,Total Cell Count,[2],155
same,Population Apoptotic (%),[3],47%
same,Population Fragmented Nuclei (%),[3],27%
same,Population Healthy Nuclei (%),[3],58%
same,Population Hoechst High Intensity Objects (%),[3],2%
same,Population Membrane Permeable-Phenotype (%),[3],0%
same,Population Mitochondria Different-Phenotype (%),[3],14%
same,Population Mitotic Cells (%),[3],52%
same,Population Normal (%),[3],97%
same,Population Pyknosed Nuclei (%),[3],14%
same,Population Tubulin-Different-Phenotype (%),[3],45%
same,Total Cell Count,[3],247
same,Population Apoptotic (%),[4],40%
same,Population Fragmented Nuclei (%),[4],19%
same,Population Healthy Nuclei (%),[4],47%
same,Population Hoechst High Intensity Objects (%),[4],7%
same,Population Membrane Permeable-Phenotype (%),[4],7%
same,Population Mitochondria Different-Phenotype (%),[4],6%
same,Population Mitotic Cells (%),[4],59%
same,Population Normal (%),[4],92%
same,Population Pyknosed Nuclei (%),[4],32%
same,Population Tubulin-Different-Phenotype (%),[4],58%
same,Total Cell Count,[4],178
same,Population Apoptotic (%),[5],30%
same,Population Fragmented Nuclei (%),[5],9%
same,Population Healthy Nuclei (%),[5],78%
same,Population Hoechst High Intensity Objects (%),[5],1%
same,Population Membrane Permeable-Phenotype (%),[5],2%
same,Population Mitochondria Different-Phenotype (%),[5],6%
same,Population Mitotic Cells (%),[5],70%
same,Population Normal (%),[5],98%
same,Population Pyknosed Nuclei (%),[5],12%
same,Population Tubulin-Different-Phenotype (%),[5],30%
same,Total Cell Count,[5],163
same,Population Apoptotic (%),[6],44%
same,Population Fragmented Nuclei (%),[6],26%
same,Population Healthy Nuclei (%),[6],54%
same,Population Hoechst High Intensity Objects (%),[6],5%
same,Population Membrane Permeable-Phenotype (%),[6],5%
same,Population Mitochondria Different-Phenotype (%),[6],3%
same,Population Mitotic Cells (%),[6],55%
same,Population Normal (%),[6],94%
same,Population Pyknosed Nuclei (%),[6],18%
same,Population Tubulin-Different-Phenotype (%),[6],47%
same,Total Cell Count,[6],154
same,Population Apoptotic (%),[7],51%
same,Population Fragmented Nuclei (%),[7],28%
same,Population Healthy Nuclei (%),[7],62%
same,Population Hoechst High Intensity Objects (%),[7],1%
same,Population Membrane Permeable-Phenotype (%),[7],1%
same,Population Mitochondria Different-Phenotype (%),[7],10%
same,Population Mitotic Cells (%),[7],48%
same,Population Normal (%),[7],98%
same,Population Pyknosed Nuclei (%),[7],9%
same,Population Tubulin-Different-Phenotype (%),[7],47%
same,Total Cell Count,[7],284
same,Population Apoptotic (%),[8],36%
same,Population Fragmented Nuclei (%),[8],29%
same,Population Healthy Nuclei (%),[8],50%
same,Population Hoechst High Intensity Objects (%),[8],9%
same,Population Membrane Permeable-Phenotype (%),[8],6%
same,Population Mitochondria Different-Phenotype (%),[8],6%
same,Population Mitotic Cells (%),[8],63%
same,Population Normal (%),[8],90%
same,Population Pyknosed Nuclei (%),[8],20%
same,Population Tubulin-Different-Phenotype (%),[8],66%
same,Total Cell Count,[8],198
same,Population Apoptotic (%),[9],60%
same,Population Fragmented Nuclei (%),[9],17%
same,Population Healthy Nuclei (%),[9],68%
same,Population Hoechst High Intensity Objects (%),[9],4%
same,Population Membrane Permeable-Phenotype (%),[9],0%
same,Population Mitochondria Different-Phenotype (%),[9],3%
same,Population Mitotic Cells (%),[9],39%
same,Population Normal (%),[9],95%
same,Population Pyknosed Nuclei (%),[9],13%
same,Population Tubulin-Different-Phenotype (%),[9],31%
same,Total Cell Count,[9],175
same,Population Apoptotic (%),[10],42%
same,Population Fragmented Nuclei (%),[10],34%
same,Population Healthy Nuclei (%),[10],56%
same,Population Hoechst High Intensity Objects (%),[10],3%
same,Population Membrane Permeable-Phenotype (%),[10],2%
same,Population Mitochondria Different-Phenotype (%),[10],5%
same,Population Mitotic Cells (%),[10],57%
same,Population Normal (%),[10],96%
same,Population Pyknosed Nuclei (%),[10],9%
same,Population Tubulin-Different-Phenotype (%),[10],44%
same,Total Cell Count,[10],155
same,Population Apoptotic (%),[11],80%
same,Population Fragmented Nuclei (%),[11],22%
same,Population Healthy Nuclei (%),[11],69%
same,Population Hoechst High Intensity Objects (%),[11],4%
same,Population Membrane Permeable-Phenotype (%),[11],0%
same,Population Mitochondria Different-Phenotype (%),[11],7%
same,Population Mitotic Cells (%),[11],19%
same,Population Normal (%),[11],95%
same,Population Pyknosed Nuclei (%),[11],8%
same,Population Tubulin-Different-Phenotype (%),[11],62%
same,Total Cell Count,[11],272
same,Population Apoptotic (%),[12],37%
same,Population Fragmented Nuclei (%),[12],36%
same,Population Healthy Nuclei (%),[12],47%
same,Population Hoechst High Intensity Objects (%),[12],6%
same,Population Membrane Permeable-Phenotype (%),[12],11%
same,Population Mitochondria Different-Phenotype (%),[12],2%
same,Population Mitotic Cells (%),[12],62%
same,Population Normal (%),[12],94%
same,Population Pyknosed Nuclei (%),[12],15%
same,Population Tubulin-Different-Phenotype (%),[12],57%
same,Total Cell Count,[12],200
Cc1ccc(OCC(O)C(C)NC(C)C)c2c1CCC2.Cl (stereo not drawn),Population Apoptotic (%),[1],36%
same,Population Fragmented Nuclei (%),[1],10%
same,Population Healthy Nuclei (%),[1],68%
same,Population Hoechst High Intensity Objects (%),[1],0%
same,Population Membrane Permeable-Phenotype (%),[1],0%
same,Population Mitochondria Different-Phenotype (%),[1],3%
same,Population Mitotic Cells (%),[1],63%
same,Population Normal (%),[1],99%
same,Population Pyknosed Nuclei (%),[1],20%
same,Population Tubulin-Different-Phenotype (%),[1],26%
same,Total Cell Count,[1],159
same,Population Apoptotic (%),[2],28%
same,Population Fragmented Nuclei (%),[2],17%
same,Population Healthy Nuclei (%),[2],55%
same,Population Hoechst High Intensity Objects (%),[2],9%
same,Population Membrane Permeable-Phenotype (%),[2],4%
same,Population Mitochondria Different-Phenotype (%),[2],7%
same,Population Mitotic Cells (%),[2],71%
same,Population Normal (%),[2],90%
same,Population Pyknosed Nuclei (%),[2],27%
same,Population Tubulin-Different-Phenotype (%),[2],50%
same,Total Cell Count,[2],210
same,Population Apoptotic (%),[3],47%
same,Population Fragmented Nuclei (%),[3],39%
same,Population Healthy Nuclei (%),[3],47%
same,Population Hoechst High Intensity Objects (%),[3],1%
same,Population Membrane Permeable-Phenotype (%),[3],0%
same,Population Mitochondria Different-Phenotype (%),[3],12%
same,Population Mitotic Cells (%),[3],52%
same,Population Normal (%),[3],98%
same,Population Pyknosed Nuclei (%),[3],12%
same,Population Tubulin-Different-Phenotype (%),[3],52%
same,Total Cell Count,[3],138
same,Population Apoptotic (%),[4],25%
same,Population Fragmented Nuclei (%),[4],33%
same,Population Healthy Nuclei (%),[4],50%
same,Population Hoechst High Intensity Objects (%),[4],2%
same,Population Membrane Permeable-Phenotype (%),[4],7%
same,Population Mitochondria Different-Phenotype (%),[4],17%
same,Population Mitotic Cells (%),[4],74%
same,Population Normal (%),[4],97%
same,Population Pyknosed Nuclei (%),[4],16%
same,Population Tubulin-Different-Phenotype (%),[4],54%
same,Total Cell Count,[4],168
same,Population Apoptotic (%),[5],57%
same,Population Fragmented Nuclei (%),[5],11%
same,Population Healthy Nuclei (%),[5],74%
same,Population Hoechst High Intensity Objects (%),[5],0%
same,Population Membrane Permeable-Phenotype (%),[5],4%
same,Population Mitochondria Different-Phenotype (%),[5],5%
same,Population Mitotic Cells (%),[5],42%
same,Population Normal (%),[5],100%
same,Population Pyknosed Nuclei (%),[5],13%
same,Population Tubulin-Different-Phenotype (%),[5],30%
same,Total Cell Count,[5],154
same,Population Apoptotic (%),[6],20%
same,Population Fragmented Nuclei (%),[6],27%
same,Population Healthy Nuclei (%),[6],46%
same,Population Hoechst High Intensity Objects (%),[6],15%
same,Population Membrane Permeable-Phenotype (%),[6],1%
same,Population Mitochondria Different-Phenotype (%),[6],8%
same,Population Mitotic Cells (%),[6],80%
same,Population Normal (%),[6],84%
same,Population Pyknosed Nuclei (%),[6],26%
same,Population Tubulin-Different-Phenotype (%),[6],52%
same,Total Cell Count,[6],201
same,Population Apoptotic (%),[7],35%
same,Population Fragmented Nuclei (%),[7],39%
same,Population Healthy Nuclei (%),[7],49%
same,Population Hoechst High Intensity Objects (%),[7],1%
same,Population Membrane Permeable-Phenotype (%),[7],1%
same,Population Mitochondria Different-Phenotype (%),[7],13%
same,Population Mitotic Cells (%),[7],64%
same,Population Normal (%),[7],98%
same,Population Pyknosed Nuclei (%),[7],11%
same,Population Tubulin-Different-Phenotype (%),[7],63%
same,Total Cell Count,[7],151
same,Population Apoptotic (%),[8],36%
same,Population Fragmented Nuclei (%),[8],35%
same,Population Healthy Nuclei (%),[8],50%
same,Population Hoechst High Intensity Objects (%),[8],5%
same,Population Membrane Permeable-Phenotype (%),[8],4%
same,Population Mitochondria Different-Phenotype (%),[8],14%
same,Population Mitotic Cells (%),[8],63%
same,Population Normal (%),[8],94%
same,Population Pyknosed Nuclei (%),[8],13%
same,Population Tubulin-Different-Phenotype (%),[8],65%
same,Total Cell Count,[8],168
same,Population Apoptotic (%),[9],64%
same,Population Fragmented Nuclei (%),[9],16%
same,Population Healthy Nuclei (%),[9],71%
same,Population Hoechst High Intensity Objects (%),[9],4%
same,Population Membrane Permeable-Phenotype (%),[9],0%
same,Population Mitochondria Different-Phenotype (%),[9],1%
same,Population Mitotic Cells (%),[9],35%
same,Population Normal (%),[9],95%
same,Population Pyknosed Nuclei (%),[9],11%
same,Population Tubulin-Different-Phenotype (%),[9],23%
same,Total Cell Count,[9],155
same,Population Apoptotic (%),[10],34%
same,Population Fragmented Nuclei (%),[10],37%
same,Population Healthy Nuclei (%),[10],42%
same,Population Hoechst High Intensity Objects (%),[10],11%
same,Population Membrane Permeable-Phenotype (%),[10],5%
same,Population Mitochondria Different-Phenotype (%),[10],8%
same,Population Mitotic Cells (%),[10],65%
same,Population Normal (%),[10],88%
same,Population Pyknosed Nuclei (%),[10],20%
same,Population Tubulin-Different-Phenotype (%),[10],60%
same,Total Cell Count,[10],196
same,Population Apoptotic (%),[11],71%
same,Population Fragmented Nuclei (%),[11],35%
same,Population Healthy Nuclei (%),[11],50%
same,Population Hoechst High Intensity Objects (%),[11],1%
same,Population Membrane Permeable-Phenotype (%),[11],0%
same,Population Mitochondria Different-Phenotype (%),[11],9%
same,Population Mitotic Cells (%),[11],28%
same,Population Normal (%),[11],98%
same,Population Pyknosed Nuclei (%),[11],13%
same,Population Tubulin-Different-Phenotype (%),[11],68%
same,Total Cell Count,[11],155
same,Population Apoptotic (%),[12],60%
same,Population Fragmented Nuclei (%),[12],39%
same,Population Hoechst High Intensity Objects (%),[12],7%
same,Population Membrane Permeable-Phenotype (%),[12],5%
same,Population Mitochondria Different-Phenotype (%),[12],10%
same,Population Mitotic Cells (%),[12],40%
same,Population Normal (%),[12],92%
same,Population Pyknosed Nuclei (%),[12],10%
same,Population Tubulin-Different-Phenotype (%),[12],63%
same,Total Cell Count,[12],157
